Measurements of several laboratories.
Protocols differ between the studies behind these lines.
Target: Interleukin-1 receptor-associated kinase 1 (IRAK1, Homo sapiens, UniProt P51617)

| Structure (SMILES) | test | conditions | remaining binding |
| --- | --- | --- | --- |
| COc1ncc2cc3ccccc3nc2c1C#N | cell-free assay, competition with immobilised ligand | 5 µM | 92% |
| FC(F)(F)Oc1cccc(-c2cnc3ccc(-c4ccncc4)nn23)c1 | cell-free assay, competition with immobilised ligand | 5 µM | 10% |
| O=C(NCCCN1CCOCC1)c1ccc(Nc2ncc(Cl)c(-c3ccc(Cl)s3)n2)cc1 | binding, competition with immobilised ligand | 1 µM | 0.15% |
| CN(C)c1nccc(-c2cnc3ncccn23)n1 | binding | 1 µM | 65% |
| O=C(c1ccc(Nc2nccc(-c3cc4ccccc4s3)n2)cc1)N1CCC(N2CCCC2)CC1 | binding, competition with immobilised ligand | 1 µM | 3.2% |
| CCC(=O)N[C@@H]1CC[C@H](C(=O)N(C)c2ccc(-c3nc4ccccc4o3)cc2)C1 | cell-free assay, competition with immobilised ligand | 1 µM | 100% |
| C[C@@H]1CCN(c2nccc(-c3cnn4ncccc34)n2)C1 | binding | 1 µM | 98% |
| N#CC1(c2ccccn2)CCN(Cc2cc(C(=O)N3CCCC3)c(=O)n3ccccc23)CC1 | cell-free assay, competition with immobilised ligand | 1 µM | 100% |
| CN(c1nccc(-c2cnn3ncccc23)n1)C1CC1 | binding | 1 µM | 100% |
| O=C(Nc1c[nH]nc1C(=O)NC1CCNCC1)c1cc(F)cc(F)c1 | binding, competition with immobilised ligand | 1 µM | 95% |
| CCS(=O)(=O)c1cc2cc(C[C@](O)(CC(C)(C)c3ccc(F)cc3C(N)=O)C(F)(F)F)[nH]c2cn1 | cell-free assay, competition with immobilised ligand | 1 µM | 99% |
| COc1cnc(Nc2cccc(S(N)(=O)=O)c2)nc1N1CCN(c2ccccc2)C(=O)C1 | binding, competition with immobilised ligand | 1 µM | 55% |
| O=S(=O)(NC1CCC(c2cc(F)ccc2F)(S(=O)(=O)c2ccc(Cl)cc2)CC1)C(F)(F)F (stereo not drawn) | cell-free assay, competition with immobilised ligand | 1 µM | 93% |
| C=CC(=O)N1CCC(C(=O)NCC(=O)N2CCN(c3nc(-c4cnc(N)nc4C(F)F)nc(N4CCOCC4)n3)CC2)CC1 | binding, competition with immobilised ligand | 1 µM | 100% |
| N[C@@H]1CCN(c2nccc(-c3cnn4ncccc34)n2)C1 | binding | 1 µM | 100% |
| Cc1c(NC(=O)c2cc(C(N)=O)nc3cc(F)ccc23)c(C(F)(F)F)nn1Cc1ccc(C#N)cc1 | cell-free assay, competition with immobilised ligand | 1 µM | 70% |
| CN(C)c1nccc(-c2cnn3ncccc23)n1 | binding | 1 µM | 71% |
| O=C(NCCCN1CCOCC1)c1ccc(Nc2nccc(-c3cc4ccccc4s3)n2)cc1 | binding, competition with immobilised ligand | 1 µM | 3.3% |
| COc1ccc2cc(OCC3(C(=O)O)CN(C(=O)c4ccc(F)cc4)C3)ccc2c1 | cell-free assay, competition with immobilised ligand | 1 µM | 100% |
| CN(C)c1ncc(F)c(-c2cnn3ncccc23)n1 | binding | 1 µM | 66% |
| c1cncc(-c2cccc(Nc3nccc(NC4CCCCC4)n3)c2)c1 | binding, competition with immobilised ligand | 10 µM | 9.9% |
